These results are taken from ChEMBL document CHEMBL4043304, “Synthesis and Evaluation of Hydrogen Peroxide Sensitive Prodrugs of Methotrexate and Aminopterin for the Treatment of Rheumatoid Arthritis” (J Med Chem, 2018).

The structures appear in SMILES notation. In brackets after ≈: the same amount, converted by molar mass. Activity calls are given as the source filed them. No cut-off for these calls is given here.

Data set [1] is described as follows: Prodrug activation in DMSO/PBS mixture assessed as formation of methotrexate at 50 uM after <3 hrs in presence of 0.5 mM H2O2 by RP-UPLC-MS method. The method in brief: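 50 µM prodrug in 30% DMSO/PBS pH 7.4 at 37 °C with diclofenac internal standard. Started with H2O2 at 0.5 mM final. Sampled 5 min to 4 h (some compounds to 48 h). RP-UPLC-UV at 306 nm. No-H2O2 control run in parallel. Triplicate.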

The nature of data set [2]: Prodrug activation in DMSO/PBS mixture assessed as formation of methotrexate at 100 uM after 24 hrs in presence of 0.25 to 10 mM H2O2 by RP-UPLC-MS method. The method in brief: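 Prodrug from 1 mM DMSO stock in PBS pH 7.4 with diclofenac internal standard. Started with H2O2 solutions of 10, 5, 1, 0.5 or 0.25 mM (stock concentrations). Incubated at 37 °C and sampled 5 min to 24 h (48 h for some). RP-UPLC-UV at 306 nm. PBS-only control run. Triplicate.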

Data set [3] can be described thus: Kinetic solubility of the compound in DMSO/PBS mixture after 20 hrs by RP-UPLC-UV method. The format is physicochemical. As to conditions: read-out: Kinetic_solubility. The method in brief: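 100 µM compound in 1% DMSO/PBS pH 7.4, shaken 20 h at 37 °C. Centrifuged to remove insoluble material; supernatant quantified by RP-UPLC-UV at 306 nm. Triplicate.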
Data set [4] can be described thus: Half life in PBS/DMSO mixture at pH 7.4 by RP-UPLC-UV method. The format is physicochemical.
A short description of data set [5]: Half life in SGF by RP-UPLC-UV method. Format: physicochemical. In a few lines:
(§1)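 SGF or SIF (SIF adjusted to pH 7.5) dosed from a 10 mM DMSO stock. Incubated at 37 °C and sampled at 0, 1, 2, 4 and 24 h. Run in triplicate.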

Data set [6] is described as follows: Half life in SIF by RP-UPLC-UV method. Format: physicochemical. In a few lines: as §1
Data set [7] can be described thus: Half life in human plasma at 20 uM by RP-UPLC-UV method. Format: ADME, cell-free. In a few lines: (§2)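 Reconstituted lyophilized human or mouse plasma mixed about 1:1 with PBS and pre-warmed to 37 °C. Compound added to 20 µM final. […] Procaine (human) and diltiazem (mouse) as controls.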
Data set [8] in a line: Half life in mouse plasma at 20 uM by RP-UPLC-UV method. The format is ADME, cell-free. In a few lines:
as §2

The nature of data set [9]: Intrinsic clearance in human liver microsomes at 10 uM after 5 to 60 mins by RP-UPLC-UV method. The conditions noted are these: read-out: CLH. Format: ADME, microsome. In a few lines: (§3)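 Pooled male liver microsomes (human, or CD-1 mouse) in PBS at 37 °C with 10 µM compound. Reaction started with NADPH. Aliquots taken 0–60 min (mouse also 120 and 240 min) and quenched with cold MeCN/diclofenac. Read by RP-UPLC-UV, ln[C] vs time, first order. No-NADPH control run; verapamil (human) or diphenhydramine (mouse) as reference.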

A short description of data set [10]: Intrinsic clearance in CD1 mouse liver microsomes at 10 uM after 5 to 240 mins by RP-UPLC-UV method. Format: ADME, microsome. The conditions noted are these: read-out: CLH. The method in brief:
as §3
On the technique in general: Liver microsomes are vesicles of endoplasmic reticulum, rich in cytochrome P450 enzymes.

Data set [11] is described as follows: Chemical stability in PBS/DMSO mixture at pH 7.4 after 24 hrs by RP-UPLC-UV method. The format is physicochemical. The conditions noted are these: read-out: Stability.
Data set [12] in a line: Metabolic stability in human plasma at 20 uM after 24 hrs by RP-UPLC-UV method. Format: ADME, cell-free. The conditions noted are these: read-out: Stability. The method in brief: as §2
A short description of data set [13]: Metabolic stability in mouse plasma at 20 uM after 8 hrs by RP-UPLC-UV method. The format is ADME, cell-free. As to conditions: read-out: Stability. In a few lines: as §2
Data set [14] deals with NCI-H460. The data set is described as follows: Cytotoxicity against human NCI-H460 cells assessed as decrease in cell viability after 48 hrs by MTS assay. Format: functional, cell-based. In a few lines: (§4)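 MCF-7 (DMEM) or NCI-H460 (RPMI), 10% FBS, seeded at 10^4 or 7×10^3 cells/well respectively and attached for 24 h. Exposed to serial compound concentrations for 48 h, then MTS read at 490 nm. DMSO ≤0.4% matched controls. Triplicate. IC50 by non-linear regression.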
On the technique in general: Formazan colour is commonly taken as a measure of viable cells.

The test system of data set [15] is MCF7. Description: Cytotoxicity against human MCF7 cells assessed as decrease in cell viability after 48 hrs by MTS assay. Format: functional, cell-based. In a few lines: as §4
Data set [16] has as its system NCI-H460. The data set is described as follows: Cytotoxicity against human NCI-H460 cells assessed as decrease in cell viability preincubated with H2O2 for 24 hrs followed by cell addition measured after 48 hrs by MTS assay. Format: functional, cell-based. The method in brief: (§5)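 Compound pre-activated at 125 µM with 1.25 mM H2O2 in DMSO:PBS 1:1, 24 h at 21 °C. Then added to MCF-7 or NCI-H460 cells (24 h attached) for 48 h. Final H2O2 <10 µM. MTS read at 490 nm. Triplicate. IC50 by non-linear regression.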

Data set [17] concerns MCF7. Description: Cytotoxicity against human MCF7 cells assessed as decrease in cell viability preincubated with H2O2 for 24 hrs followed by cell addition measured after 48 hrs by MTS assay. Format: functional, cell-based. The method in brief:
as §5

Data set [18] relates to Mus musculus. Description: Antiarthritic activity in collagen-induced DBA/1J mouse arthritis model assessed as decrease in incidence of arthritis at 9.7 mg/kg, ip administered daily for 2 weeks starting on day 27 post first immunization measured thrice per week during compound dosing relative to control. Format: functional, organism-based. The method in brief: (§6)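 Male DBA/1J mice (8–9 wk, n = 8/group). Arthritis induced by intradermal tail-base immunization with 100 µg chicken type-II collagen in CFA on day −1, with a 50 µg boost on day 21. Daily i.p. dosing in 2% DMSO/PBS for 14 days from day 27. Blinded scoring three times weekly, 0–15 per limb (max 60). Vehicle group as control. Mann-Whitney test.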

For data set [19], the system named is Mus musculus. The data set is described as follows: Antiarthritic activity in collagen-induced DBA/1J mouse arthritis model assessed as reduction of macroscopic score at 9.7 mg/kg, ip administered daily for 2 weeks starting on day 27 post first immunization measured thrice per week during compound dosing relative to control. The format is functional, organism-based. The method in brief:
as §6

The subject of data set [20] is Mus musculus. Description: Toxicity in collagen-induced DBA/1J mouse arthritis model assessed as decrease in body weight at 9.7 mg/kg, ip administered daily for 2 weeks starting on day 27 post first immunization measured thrice per week during compound dosing. The format is organism-based. The conditions noted are these: in vivo, 336 h. The method in brief: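 CIA in male DBA/1J mice (8–9 wk, n = 8/group) from chicken type-II collagen/CFA immunization (day −1, boost day 21). Daily i.p. dosing in 2% DMSO/PBS for 14 days starting day 27. Body weight recorded three times weekly as a general-health indicator, compared with vehicle. Data are mean ± SEM.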

One may read the half-life as the time in which the quantity being followed falls by half. `CN(Cc1cnc2nc(N)nc(NC(=O)OCc3ccc(B(O)O)cc3)c2n1)c1ccc(C(=O)N[C@@H](CCC(=O)O)C(=O)O)cc1`: the Drug metabolism result in data set [1] and in [2] was “Metabolite detected” each time. For the same compound, the solubility kinetic at 20 h in [3] was found to be 87 µM (≈ 55 µg/mL). The half-life is 238 h in data set [4], 8 h in [5] and 239 h in data set [6]. For the same compound, the half-life at 20 µM in [7] is 70 h; in [8], 17 h. In addition, the results for the microsomal CLint at 10 µM in [9] and in [10] were 2.2 µL/min/mg and 6.4 µL/min/mg, respectively. Besides, the remaining at 24 h in data set [11] is > 90%. Also, the remaining at 24 h, 20 µM in [12] was determined as 70%. Further, in data set [13], the remaining at 8 h, 20 µM was found to be 62%. For the same compound, the result in the data set on NCI-H460 [14] and in the data set on MCF7 [15] was inactive. Besides, the result in the data set with NCI-H460 [16], in the data set with MCF7 [17], in the data set with Mus musculus [18] and with Mus musculus [19] was Active. Also, the Activity result in the data set on Mus musculus [20] is “Non-Toxic”.
